In ChEMBL document CHEMBL1141865, “Discovery of 4-heteroarylbicyclo[2.2.2]octyltriazoles as potent and selective inhibitors of 11beta-HSD1: novel therapeutic agents for the treatment of metabolic syndrome” (Bioorg Med Chem Lett, 2005):
Values belong to the molecule of their own block, whether it stands above or below them.

Columns and labels:
[1] = molecular target: 11-beta-hydroxysteroid dehydrogenase 1 (Mus musculus, UniProt P50172); assay: Inhibitory activity against mouse 11beta-HSD1
[2] = molecular target: T1, 11-beta-hydroxysteroid dehydrogenase type 2 (Homo sapiens, UniProt P80365); assay: Inhibitory activity against human 11beta-HSD2
T1 sequence (P80365 whole entry): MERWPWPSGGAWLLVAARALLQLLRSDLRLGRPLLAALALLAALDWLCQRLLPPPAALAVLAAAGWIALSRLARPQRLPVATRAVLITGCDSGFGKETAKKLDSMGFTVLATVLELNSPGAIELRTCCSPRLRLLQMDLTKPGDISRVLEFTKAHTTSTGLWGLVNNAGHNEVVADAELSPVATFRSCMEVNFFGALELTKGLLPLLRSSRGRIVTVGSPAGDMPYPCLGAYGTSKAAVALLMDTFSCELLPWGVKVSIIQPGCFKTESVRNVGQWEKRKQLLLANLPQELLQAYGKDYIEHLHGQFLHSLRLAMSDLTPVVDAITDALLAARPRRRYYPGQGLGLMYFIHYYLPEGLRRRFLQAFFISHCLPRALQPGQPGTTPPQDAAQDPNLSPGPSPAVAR

[3] = molecular target: T2, 11-beta-hydroxysteroid dehydrogenase type 2 (Mus musculus, UniProt P51661); assay: Inhibitory activity against mouse 11beta-HSD2
T2 sequence (P51661 whole entry): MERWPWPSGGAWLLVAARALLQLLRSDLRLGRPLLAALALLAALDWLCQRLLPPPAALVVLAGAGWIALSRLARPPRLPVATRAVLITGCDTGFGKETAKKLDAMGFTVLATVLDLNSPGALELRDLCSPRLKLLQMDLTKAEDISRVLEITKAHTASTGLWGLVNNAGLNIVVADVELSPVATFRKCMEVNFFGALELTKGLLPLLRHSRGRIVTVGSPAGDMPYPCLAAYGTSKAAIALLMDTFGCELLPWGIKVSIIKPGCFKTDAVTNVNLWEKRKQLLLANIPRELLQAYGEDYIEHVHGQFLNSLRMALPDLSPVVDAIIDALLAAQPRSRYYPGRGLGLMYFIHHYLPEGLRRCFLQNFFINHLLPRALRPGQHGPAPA

[4] = molecular target: T3, 11-beta-hydroxysteroid dehydrogenase 1 (Homo sapiens, UniProt P28845); assay: Inhibitory activity against human 11beta-HSD1
Target sequence in this assay (P28845 whole entry): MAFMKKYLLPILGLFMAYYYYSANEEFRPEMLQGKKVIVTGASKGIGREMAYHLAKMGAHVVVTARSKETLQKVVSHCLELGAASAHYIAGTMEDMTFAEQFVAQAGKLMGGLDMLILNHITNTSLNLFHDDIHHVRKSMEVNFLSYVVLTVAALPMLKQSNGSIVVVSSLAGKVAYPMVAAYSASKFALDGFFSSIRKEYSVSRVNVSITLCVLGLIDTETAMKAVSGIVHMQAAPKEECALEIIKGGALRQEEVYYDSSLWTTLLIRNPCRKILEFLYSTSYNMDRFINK

[5] = molecular target: T4, 11-beta-hydroxysteroid dehydrogenase type 2 (Homo sapiens) (UniProt P80365); assay: Inhibitory activity against human 11beta-HSD2 at 4 uM
T4 sequence (whole entry): T1 sequence (P80365 whole entry)

[6] = Oral bioavailability in mouse; type: ADME, organism-based; conditions: in vivo
Mus musculus [7] = species on record: Mus musculus; assay: (§1) Plasma clearance in mouse; type: ADME, organism-based; conditions: in vivo
[8] = molecular target: T3, 11-beta-hydroxysteroid dehydrogenase 1; assay: In vivo inhibition of 11beta-HSD1 at 1 h (10 mg/kg, po) assessed by extent of cortisone to cortisol conversion; type: functional, organism-based
Procedure, shortened: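 Oral dosing at 10 mg/kg, followed by exogenous [3H]cortisone as the 11β-HSD1 substrate. In vivo enzyme activity is read out as the extent of conversion to [3H]cortisol, reported as % inhibition.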
Target sequence in this assay (P28845 whole entry, looked up): as the sequence (P28845 whole entry) above

Rattus norvegicus = species on record: Rattus norvegicus; assay: AUC in rat; type: ADME, organism-based, Plasma; conditions: in vivo
[9] = Half life in mouse; type: ADME, organism-based; conditions: in vivo
[10] = Plasma clearance in rat; type: ADME, organism-based
Mus musculus [11] = species on record: Mus musculus; assay: AUC in mouse; type: ADME, organism-based, Plasma; conditions: in vivo
[12] = plasma clearance in dog; type: ADME, organism-based, Canis lupus familiaris
[13] = Half life in dog; type: ADME, organism-based, Canis lupus familiaris; conditions: in vivo
[14] = as §1; type: ADME, organism-based; conditions: plasma
[15] = Oral bioavailability in rat; type: ADME, organism-based; conditions: in vivo
[16] = Half life in rat; type: ADME, organism-based; conditions: in vivo
Canis familiaris = species on record: Canis familiaris; assay: AUC in dog; type: ADME, organism-based, Canis lupus familiaris, Plasma; conditions: in vivo
[17] = Oral bioavailability in dog; type: ADME, organism-based, Canis lupus familiaris; conditions: in vivo

Chain of 11-beta-hydroxysteroid dehydrogenase 1 (Mus musculus, UniProt P50172) (P50172 whole entry): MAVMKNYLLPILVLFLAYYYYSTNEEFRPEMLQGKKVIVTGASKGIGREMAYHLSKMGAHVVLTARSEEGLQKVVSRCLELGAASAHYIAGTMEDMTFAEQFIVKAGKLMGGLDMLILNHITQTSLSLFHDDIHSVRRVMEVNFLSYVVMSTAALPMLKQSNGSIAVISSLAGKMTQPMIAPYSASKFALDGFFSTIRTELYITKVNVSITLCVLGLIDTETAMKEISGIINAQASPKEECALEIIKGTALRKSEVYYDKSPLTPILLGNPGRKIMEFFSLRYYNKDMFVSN

IC50 [1]: < 0.98 nM
SMILES: Cn1c(-c2ccccc2C(F)(F)F)nnc1C12CCC(c3nc(-c4ccc(S(=O)(=O)C(F)(F)F)cc4)no3)(CC1)CC2

IC50 [1]: 9.5 nM
SMILES: Cn1c(-c2ccccc2C(F)(F)F)nnc1C12CCC(c3nc(-c4cccc(S(C)(=O)=O)c4)no3)(CC1)CC2

IC50 [1]: < 1 nM
SMILES: Cn1c(-c2ccccc2C(F)(F)F)nnc1C12CCC(c3noc(-c4ccc(F)cc4)n3)(CC1)CC2

IC50 [1]: < 1 nM
SMILES: Cn1c(-c2ccccc2C(F)(F)F)nnc1C12CCC(c3nc(-c4ccc(C(O)C(F)(F)F)cc4)no3)(CC1)CC2 (stereo not given)

IC50 [2]: > 4000 nM
IC50 [3]: > 4 µM
IC50 [4]: 110 nM
IC50 [1]: 68 nM
SMILES: COC(=O)C12CCC(c3nnc4n3CCCCCC4)(CC1)CC2

IC50 [1]: 4.5 nM
SMILES: COc1ccc(-c2noc(C34CCC(c5nnc(-c6ccccc6C(F)(F)F)n5C)(CC3)CC4)n2)cn1

IC50 [1]: 5 nM
SMILES: Cn1c(-c2ccccc2C(F)(F)F)nnc1C12CCC(c3nnc(-c4ccc(F)cc4)o3)(CC1)CC2

IC50 [3]: > 4 µM
IC50 [4]: 170 nM
IC50 [1]: < 3.9 nM
inhibition [5]: 61%
SMILES: C1CCCn2c(nnc2C23CCC(c4nc(CC5CC5)no4)(CC2)CC3)CC1

IC50 [1]: 3.2 nM
SMILES: Cn1c(-c2ccccc2Cl)nnc1C12CCC(c3nc(-c4ccc(F)cc4)no3)(CC1)CC2

IC50 [2]: > 4000 nM
IC50 [3]: > 4 µM
IC50 [4]: 289 nM
IC50 [1]: 136 nM
SMILES: Cc1noc(C23CCC(c4nnc5n4CCCCCC5)(CC2)CC3)n1

IC50 [1]: 29 nM
SMILES: Cn1c(-c2ccccc2S(C)(=O)=O)nnc1C12CCC(c3nc(-c4ccc(F)cc4)no3)(CC1)CC2

IC50 [2]: 183 nM
bioavailability [6]: 6%
IC50 [3]: 2.1 µM
CL (Mus musculus [7]): 14.1 mL/min/kg
inhibition [8]: 74%
IC50 [4]: 5 nM
IC50 [1]: 3 nM
SMILES: CCCCCC12CCC(c3nnc4n3CCCCCC4)(CC1)CC2

AUC (Rattus norvegicus): 6.2 uMh
half-life [9]: 1060 min
clearance [10]: 5.39 mL/min/kg
bioavailability [6]: 58%
AUC (Mus musculus [11]): 5.7 uMh
clearance [12]: 3.51 mL/min/kg
half-life [13]: 592 min
clearance [14]: 5.88 mL/min/kg
bioavailability [15]: 83%
half-life [16]: 306 min
IC50 [1]: 1.9 nM
AUC (Canis familiaris): 9.55 uMh
bioavailability [17]: 100%
SMILES: Cn1c(-c2ccccc2C(F)(F)F)nnc1C12CCC(c3nc(-c4ccc(F)cc4)no3)(CC1)CC2

bioavailability [6]: 21%
clearance [14]: 273 mL/min/kg
inhibition [8]: 99%
IC50 [4]: 2 nM
IC50 [1]: 3 nM
SMILES: CCCCCC12CCC(c3nnc(-c4ccccc4C(F)(F)F)n3C)(CC1)CC2

IC50 [1]: 12 nM
SMILES: COc1ccc(-c2nnc(C34CCC(c5nc(-c6ccc(F)cc6)no5)(CC3)CC4)n2C)c(Cl)c1

IC50 [1]: 22 nM
SMILES: Cn1c(-c2ccccc2C(F)(F)F)nnc1C12CCC(c3nc(-c4ccc(=O)n(C)c4)no3)(CC1)CC2

IC50 [1]: 2.4 nM
SMILES: Cn1c(-c2ccccc2C(F)(F)F)nnc1C12CCC(c3nc(-c4ccc(F)cc4)c[nH]3)(CC1)CC2

IC50 [1]: 1.6 nM
SMILES: Cn1c(-c2ccccc2C(F)(F)F)nnc1C12CCC(c3n[nH]c(-c4ccc(F)cc4)n3)(CC1)CC2

IC50 [1]: 5.2 nM
SMILES: Cn1c(-c2ccccc2OC(F)F)nnc1C12CCC(c3nc(-c4ccc(F)cc4)no3)(CC1)CC2

IC50 [1]: 1.8 nM
SMILES: Cn1c(-c2ccccc2C(F)(F)F)nnc1C12CCC(c3nc(-c4ccc(S(C)(=O)=O)cc4)no3)(CC1)CC2

IC50 [1]: 2 nM
SMILES: Cn1c(-c2ccccc2C(F)(F)F)nnc1C12CCC(c3nc(-c4ccc(Cl)cc4)no3)(CC1)CC2

IC50 [1]: 2.3 nM
SMILES: COc1cc(O)ccc1-c1nnc(C23CCC(c4nc(-c5ccc(F)cc5)no4)(CC2)CC3)n1C

IC50 [3]: 4 µM
IC50 [1]: 17 nM
SMILES: Clc1ccc(-c2noc(C34CCC(c5nnc6n5CCCCCC6)(CC3)CC4)n2)cc1
